Assay results as given in ChEMBL document CHEMBL1148450, “Novel amino acid derived natural products from the ascidian Atriolum robustum: identification and pharmacological characterization of a unique adenosine derivative” (J Med Chem, 2004).

What was measured:
[1] = target: T1, Adenosine receptor A2a (Rattus norvegicus, UniProt P30543); assay: Displacement of [3H]-MSX-2 from Adenosine A2A receptor of rat striatal membranes; type: cell membranes, Membrane
In short: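 Rat striatal membranes (protein ca. 70 µg/mL) were incubated with 1 nM [3H]MSX-2 in 50 mM Tris-HCl, pH 7.4, for 30 min at 23 °C. […] Filtration was on PEI-presoaked GF/B filters with scintillation counting. Seven to nine concentrations (DMSO stock) spanned 3 log units; three experiments, each in duplicate.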

[2] = target: T2, Adenosine receptor A3 (Homo sapiens, UniProt P0DMS8); assay: Displacement of [3H]PSB-11 from human adenosine A3 receptor expressed in CHO cells; type: cell-based
T2 sequence (P0DMS8 whole entry): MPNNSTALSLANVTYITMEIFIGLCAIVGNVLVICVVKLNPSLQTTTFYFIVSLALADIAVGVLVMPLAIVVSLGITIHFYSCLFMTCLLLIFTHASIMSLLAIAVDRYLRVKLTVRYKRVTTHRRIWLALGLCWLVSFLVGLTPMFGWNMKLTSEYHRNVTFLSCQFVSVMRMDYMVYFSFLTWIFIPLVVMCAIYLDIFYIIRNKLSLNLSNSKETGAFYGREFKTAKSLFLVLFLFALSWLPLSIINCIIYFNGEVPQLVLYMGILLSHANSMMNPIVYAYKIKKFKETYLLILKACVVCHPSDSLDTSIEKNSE
In short: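 Membranes came from CHO cells stably expressing human A3AR. They were incubated with 0.5 nM [3H]PSB-11 in 50 mM Tris-HCl, pH 7.4, for 45 min, and 100 µM R-PIA defined nonspecific binding. Bound radioactivity was collected on GF/B filters and scintillation-counted. Seven to nine test concentrations were used; run twice, each in duplicate.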

[3] = target: T3, Adenosine receptor A2b (Homo sapiens, UniProt P29275); assay: Displacement of [3H]PSB-298 from human adenosine A2B receptor expressed in HEK293 cells at 10 uM; type: cell-based
T3 sequence (P29275 whole entry): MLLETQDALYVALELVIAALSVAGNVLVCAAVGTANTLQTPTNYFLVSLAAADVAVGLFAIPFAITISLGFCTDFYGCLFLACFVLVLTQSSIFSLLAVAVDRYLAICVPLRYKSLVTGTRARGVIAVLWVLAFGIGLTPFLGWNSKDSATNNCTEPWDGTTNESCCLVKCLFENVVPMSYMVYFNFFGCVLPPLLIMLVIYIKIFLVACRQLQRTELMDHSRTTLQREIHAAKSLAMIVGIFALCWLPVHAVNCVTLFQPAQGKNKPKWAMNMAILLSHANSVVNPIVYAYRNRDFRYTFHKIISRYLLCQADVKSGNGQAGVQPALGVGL

[4] = target: T4, Adenosine receptor A1 (Rattus norvegicus) (UniProt P25099); assay: Binding affinity against adenosine A1 receptor in the presence of GTP relative to the absence of GTP
T4 sequence (whole entry): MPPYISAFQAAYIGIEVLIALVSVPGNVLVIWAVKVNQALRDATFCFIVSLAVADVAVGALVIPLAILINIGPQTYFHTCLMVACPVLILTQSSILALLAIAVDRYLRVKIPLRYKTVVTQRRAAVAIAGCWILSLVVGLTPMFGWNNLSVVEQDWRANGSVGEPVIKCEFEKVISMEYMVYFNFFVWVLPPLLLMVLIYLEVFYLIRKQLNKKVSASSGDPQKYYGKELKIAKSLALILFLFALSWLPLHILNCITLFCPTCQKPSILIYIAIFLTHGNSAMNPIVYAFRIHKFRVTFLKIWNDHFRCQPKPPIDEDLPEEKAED

[5] = target: T5, Adenosine receptor A1 (Rattus norvegicus, UniProt P25099); assay: Displacement of [3H]DPCPX from adenosine A1 receptor of rat cortical membranes with GTP; type: cell membranes, Membrane
T5 sequence (P25099 whole entry): T4 sequence (whole entry)
In short: (§1)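 Cortical A1 assay as for [3H]CCPA (50 mM Tris-HCl pH 7.4, 23 °C, 90 min, ~70 µg/mL protein) but with [3H]DPCPX as radioligand and 10 µM unlabeled DPCPX for nonspecific binding. Curves were run without and with 100 µM GTP and fitted by nonlinear regression to apparent IC50s. GTP shift = IC50(+GTP)/IC50(−GTP). Two experiments, each in duplicate.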

[6] = target: T2, Adenosine receptor A3; assay: Inhibition of forskolin-stimulated cAMP accumulation in chinese hamster ovary cell membranes expressing human adenosine A3 receptor; type: functional, cell-based
[7] = target: T5, Adenosine receptor A1; assay: Displacement of [3H]DPCPX from rat Adenosine A1 receptor of cortical membranes; type: cell membranes, Membrane; in short: as §1
[8] = target: T5, Adenosine receptor A1; assay: Displacement of [3H]DPCPX from adenosine A1 receptor of rat cortical membranes without GTP; type: cell membranes, Membrane; in short: as §1
[9] = target: T6, Adenosine receptor A3 (Homo sapiens) (UniProt P0DMS8); assay: Percent efficacy for inhibition of human adenosine A3 receptor activity relative to NECA; type: functional
T6 sequence (whole entry): T2 sequence (P0DMS8 whole entry)

[10] = target: T5, Adenosine receptor A1; assay: Displacement of [3H]CCPA from Adenosine A1 receptor of rat cortical membranes; type: cell membranes, Membrane
In short: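 A1 binding used rat cortical membranes (ca. 70 µg/mL protein) with 0.5 nM [3H]CCPA in 50 mM Tris-HCl, pH 7.4, for 90 min at 23 °C. 10 µM 2-chloroadenosine defined nonspecific binding. Separation was by GF/B filtration and scintillation counting. Inhibition curves had seven to nine concentrations across 3 orders of magnitude; three separate experiments, each in duplicate.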

[11] = target: T5, Adenosine receptor A1; assay: Displacement of [3H]R-PIA from adenosine A1 receptor of rat cortical membranes; type: cell membranes, Membrane
[12] = target: T5, Adenosine receptor A1; assay: Displacement of [3H]CCPA from adenosine A1 receptor of rat cortical membranes; type: cell membranes, Membrane
In short: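 Rat brain cortical membranes at about 70 µg/mL protein, with 0.5 nM [3H]CCPA in 50 mM Tris-HCl pH 7.4, 23 °C for 90 min. Nonspecific binding was set with 10 µM 2-chloroadenosine. Bound ligand was collected by GF/B filtration and counted by scintillation. The test compound came from DMSO at 7–9 concentrations spanning 3 orders of magnitude. Three experiments were run, each in duplicate.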

[13] = target: T5, Adenosine receptor A1; assay: Displacement of [3H]DPCPX from adenosine A1 receptor of rat cortical membranes; type: cell membranes, Membrane
In short: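 Run as the rat cortical membrane A1 assay (50 mM Tris-HCl pH 7.4, 23 °C, 90 min) but with [3H]DPCPX as radioligand. Nonspecific binding was set with 10 µM unlabeled DPCPX. Binding was measured without and with 100 µM GTP, and IC50 came from nonlinear regression. GTP shift is the IC50 with GTP divided by the IC50 without GTP. Two experiments were run, each in duplicate.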

[14] = target: T3, Adenosine receptor A2b; assay: Binding affinity towards human adenosine A2B receptor in VA13 fibroblasts as […] at 10 uM; Less than 10% inhibition; type: functional
[15] = target: T1, Adenosine receptor A2a; assay: Displacement of [3H]NECA from Adenosine A2A receptor of rat striatal membranes; type: cell membranes, Membrane
[16] = target: T3, Adenosine receptor A2b; assay: Displacement of [3H]PSB-298 from human adenosine A2B receptor expressed in HEK293 cells at 10 uM; Less than 10% inhibition; type: cell-based

T1 sequence (P30543 whole entry): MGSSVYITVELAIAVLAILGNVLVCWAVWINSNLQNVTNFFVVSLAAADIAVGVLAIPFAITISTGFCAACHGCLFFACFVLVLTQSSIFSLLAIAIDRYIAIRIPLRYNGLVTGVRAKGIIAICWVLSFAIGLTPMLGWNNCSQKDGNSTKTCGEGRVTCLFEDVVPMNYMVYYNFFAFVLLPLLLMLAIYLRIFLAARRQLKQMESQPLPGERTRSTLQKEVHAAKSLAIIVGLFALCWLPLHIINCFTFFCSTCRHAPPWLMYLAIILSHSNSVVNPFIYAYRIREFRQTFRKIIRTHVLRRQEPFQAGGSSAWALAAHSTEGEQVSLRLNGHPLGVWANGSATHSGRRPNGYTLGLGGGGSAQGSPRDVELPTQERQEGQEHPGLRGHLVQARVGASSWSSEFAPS

Ki [1] [µM]	Ki [2] [µM]	Ki [3] [µM]	Ratio [4]	IC50 [5] [µM]	IC50 [6] [µM]	Ki [7] [µM]	IC50 [8] [µM]	Efficacy [9] [%]	Ki [10] [µM]	Ki [11] [µM]	Ki [12] [µM]	Ki [13] [µM]	Ki [14] [µM]	Ki [15] [µM]	Ki [16] [µM]	Compound
17.1	6.94	> 10	6.2	143	6.7	9.45	23	56	3.26							CO/C(=C\c1ccc(O)cc1)C(=O)O[C@@H]1[C@H](OC(=O)/C=C/c2c[nH]cn2)[C@@H](CSC)O[C@H]1n1cnc2c(N)ncnc21
			1.2	14.7			12.5									Cn1cnc2c(N)ncnc21
			22.8	0.125			0.005									CC(=O)O[C@]1(C(C)=O)CC[C@H]2[C@@H]3C=C(Cl)C4=CC(=O)[C@@H]5C[C@@H]5[C@]4(C)[C@H]3CC[C@@]21C [CYPROTERONE ACETATE]
1.13	0.68		22.2	15.1	71		0.68	46		0.24	0.15	0.21	8.2	1.18	13.9	CSC[C@H]1O[C@@H](n2cnc3c(N)ncnc32)[C@H](O)[C@@H]1O [METHYLTHIOADENOSINE]
